Reference: ChEMBL document CHEMBL1240520, “Synthesis of heterocycle-based analogs of resveratrol and their antitumor and vasorelaxing properties” (Bioorg Med Chem, 2010)
Active and inactive are the calls of the source. The calls are words filed in the database; no cut-off is given here.

Experiments:
Aorta [1] = assay: Vasorelaxant activity in Wistar rat aortic rings assessed as reduction in KCL-induced contractile tone at 30 uM; format: functional
Method in brief: (§1)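 Endothelium-denuded thoracic aortic rings from male normotensive Wistar rats (250–350 g), equilibrated 60 min, precontracted with KCl 30 mM. Compounds added cumulatively at threefold increasing concentrations up to 30 µM. Efficacy is the maximal relaxation, or the response at 30 µM, as % of KCl tone. pIC50 is −log molar concentration halving tone, not calculated below 50% efficacy; mean ± SE, 5–10 experiments.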

MDA-MB-231 = assay: Antitumor activity against human MDA-MB-231 cells after 6 days by SRB assay; format: functional, cell-based; conditions: MDA-MB-231, 144 h
Method in brief: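 MDA-MB-231 cells in DMEM with 5% FBS, 37 °C, 5% CO2, seeded 1.3 × 10³ cells/well and adhered 24 h; treated 0.25 to 64 µM (five wells per treatment, vehicle EtOH or DMSO) for 6 days. TCA-fixed, SRB-stained, OD 540 nm. Proliferation index = OD at day 6 / OD at time zero; IC50 from means of three independent experiments.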

Aorta [2] = assay: Vasorelaxant activity in Wistar rat aortic rings assessed as reduction in KCL-induced contractile tone in presence of tetraethylammonium chloride; format: functional, tissue-based
Aorta [3] = assay: Vasorelaxant activity in Wistar rat aortic rings assessed as reduction in KCL-induced contractile tone; format: functional, tissue-based; method in brief: as §1

| SMILES | IC50 (MDA-MB-231) | IC50 (Aorta [3]) | Emax at 30 µM (Aorta [1]) | Activity (Aorta [2]) |
| --- | --- | --- | --- | --- |
| Oc1ccc(-c2nc3c(O)cc(O)cc3s2)cc1 | > 100 µM | 12.6 µM | 80.6% | inactive |
| O/N=C/c1ccc(-c2cc(O)cc(O)c2)cc1O [SALICYLALDOXIME] |  |  |  | Active |
| Oc1ccc(-c2nc3cc(O)cc(O)c3s2)cc1 | 67.6 µM |  | 39.6% | inactive |
| Oc1ccc(/C=C/c2cc(O)cc(O)c2)cc1 [RESVERATROL] |  | 6.92 µM | 83% | inactive |

Now from value to molecule, other results behind:

| IC50 (MDA-MB-231) | IC50 (Aorta [3]) | SMILES | Emax at 30 µM (Aorta [1]) | Activity (Aorta [2]) |
| --- | --- | --- | --- | --- |
| 47.4 µM | 15.8 µM | Oc1cc(O)cc(-c2cc3ccc(O)cc3nc2Cl)c1 | 84.6% | inactive |
| 17.4 µM |  | Oc1cc(O)cc(-c2cnc3cc(O)ccc3c2)c1 | 17.2% |  |
| 19.4 µM | 12 µM | Oc1cc(O)cc(-c2nc3ccc(O)cc3s2)c1 | 88.2% | Active |
| 46.1 µM | 15.5 µM | Oc1cc(O)cc(-c2cc3cc(O)ccc3o2)c1 | 77.2% | inactive |
|  | 12.9 µM | Oc1cc(O)cc(-c2ccc3cc(O)ccc3c2)c1 | 78.5% | inactive |
| 18.1 µM | 15.5 µM | Oc1cc(O)cc(-c2nc3cccc(O)c3s2)c1 | 76.8% | inactive |
